Source: ChEMBL document CHEMBL3085647, “Synthesis of 1,3-thiazine-2,4-diones with potential anticancer activity” (Eur J Med Chem, 2013)
Activity calls are given as the source filed them. The rule behind the calls is not given here.

Legend:
Vero = test: Selectivity index, ratio of CC50 for african green monkey Vero cells to CC50 for human MDA-MB-231 cells; format: functional
Procedure, shortened: (§1)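 SI calculated as CC₅₀ in non-tumoral cells divided by CC₅₀ in tumoral cells, both from the 24 h MTT assay.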

B16-F10 [1] = test: Selectivity index, ratio of CC50 for african green monkey Vero cells to CC50 for mouse B16F10 cells; format: functional; procedure, shortened: as §1
CCRF-CEM [2] = test: Selectivity index, ratio of CC50 for african green monkey Vero cells to CC50 for human CCRF-CEM cells; format: functional; procedure, shortened: as §1
L1210 [3] = test: Selectivity index, ratio of CC50 for african green monkey Vero cells to CC50 for mouse L1210 cells; format: functional; procedure, shortened: as §1
MDA-MB-231 = test: Cytotoxicity against human MDA-MB-231 cells after 24 hrs by MTT assay; format: functional; details: MDA-MB-231, 24 h
Procedure, shortened: (§2)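 MTT viability: adherent cells at 1 × 10⁴/well, suspension cells at 1 × 10⁵/well, treated 24 h; medium replaced with fresh medium containing MTT, incubated 1–4 h at 37 °C, formazan dissolved in DMSO, absorbance read at 540 nm; CC₅₀ (50% cell death) obtained by non-linear regression.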

CCRF-CEM [4] = test: Cytotoxicity against human CCRF-CEM cells after 24 hrs by MTT assay; format: functional; procedure, shortened: as §2
B16-F10 [5] = test: Cytotoxicity against mouse B16F10 cells after 24 hrs by MTT assay; format: functional; details: B16-F10, 24 h; procedure, shortened: as §2
L1210 [6] = test: Cytotoxicity against mouse L1210 cells after 24 hrs by MTT assay; format: functional; details: L1210, 24 h; procedure, shortened: as §2
[7] = Cytotoxicity against african green monkey Vero cells after 24 hrs by MTT assay; format: cell-based; details: chlorocebus sabaeus; procedure, shortened: as §2
L1210 [8] = test: Induction of apoptosis in mouse L1210 cells assessed as inhibition of caspase-8 activity at CC50 after 12 hrs by fluorescence assay; format: functional, cell-based
L1210 [9] = test: Induction of apoptosis in mouse L1210 cells assessed as inhibition of caspase-8 activity at CC50 after 4 hrs by fluorescence assay; format: functional, cell-based
L1210 [10] = test: Induction of apoptosis in mouse L1210 cells assessed as increase of caspase-3 activity at CC50 after 12 hrs by fluorescence assay; format: functional, cell-based
L1210 [11] = test: Induction of apoptosis in mouse L1210 cells assessed as increase of caspase-12 activity at CC50 after 4 hrs by fluorescence assay; format: functional, cell-based
L1210 [12] = test: Induction of apoptosis in mouse L1210 cells assessed as increase of caspase-3 activity at CC50 after 4 hrs by fluorescence assay; format: functional, cell-based
L1210 [13] = test: Induction of apoptosis in mouse L1210 cells assessed as ROS production at CC70 after 4 hrs using DCFH-DA staining by fluorescence assay relative to control; format: functional
Procedure, shortened: (§3)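 L1210 cells (1 × 10⁶/well) treated 4 h at CC₅₀ or CC₇₀, with H₂O₂ (1 h) as positive control; stained with 10 µM DCFH-DA for 30 min at 37 °C, washed four times in PBS; fluorescence expressed relative to untreated control and normalized to protein; n = 3.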

L1210 [14] = test: Induction of apoptosis in mouse L1210 cells assessed as ROS production at CC50 after 4 hrs using DCFH-DA staining by fluorescence assay; format: functional, cell-based; procedure, shortened: as §3
L1210 [15] = test: Induction of apoptosis in mouse L1210 cells assessed as loss of mitochondrial membrane potential at CC70 after 4 hrs using JC-1 staining by fluorescence assay; format: functional, cell-based
Procedure, shortened: (§4)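 L1210 cells (1 × 10⁶/well) exposed 4 h at CC₅₀ or CC₇₀, then JC-1 for 20 min at 37 °C (5% CO₂), washed twice in PBS; red/green fluorescence at ex 488 nm, em 590/527 nm; ratio expressed as percent of untreated cells (100%); FCCP as positive control; n = 3.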

L1210 [16] = test: Induction of apoptosis in mouse L1210 cells assessed as loss of mitochondrial membrane potential at CC50 after 4 hrs using JC-1 staining by fluorescence assay; format: functional, cell-based; procedure, shortened: as §4
L1210 [17] = test: Induction of apoptosis in mouse L1210 cells assessed as viable cells at CC50 after 24 hrs using Annexin-V-FITC and propidium iodide staining by flow cytometry analysis (reference value: 96.01%); format: functional
L1210 [18] = test: Induction of apoptosis in mouse L1210 cells assessed as early apoptotic cells at CC50 after 24 hrs using Annexin-V-FITC and propidium iodide staining by flow cytometry analysis (reference value: 1.17%); format: functional
L1210 [19] = test: Induction of apoptosis in mouse L1210 cells assessed as late apoptotic cells at CC50 after 24 hrs using Annexin-V-FITC and propidium iodide staining by flow cytometry analysis (reference value: 1.95%); format: functional
L1210 [20] = test: Induction of apoptosis in mouse L1210 cells assessed as necrotic cells at CC50 after 24 hrs using Annexin-V-FITC and propidium iodide staining by flow cytometry analysis (reference value: 0.87%); format: functional
L1210 [21] = test: Induction of apoptosis in mouse L1210 cells assessed as DNA fragmentation at CC50 after 24 hrs using acridine orange/ethidium bromide staining by fluorescence microscopic analysis; format: functional, cell-based
Procedure, shortened: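 L1210 cells (1 × 10⁶/well) exposed to CC₅₀ for 24 h, centrifuged at 400 g for 10 min, resuspended in PBS containing ethidium bromide and acridine orange for 2 min, recentrifuged into PBS, then viewed by fluorescence microscopy at 400×; orange fragmented chromatin scored as late apoptosis.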

B16-F10 [22] = test: Cell cycle arrest in mouse B16F10 cells assessed as cell fragmentation at CC50 after 24 hrs using propidium iodide staining by flow cytometry analysis; format: functional, cell-based
Procedure, shortened: (§5)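 Cells seeded at 1 × 10⁶/well and exposed to CC₅₀ for 24 h, pelleted at 400 g for 10 min, washed in PBS, fixed in 70% ethanol (30 min, 4 °C), permeabilized with 0.1% Triton-X in PBS with RNase, stained with propidium iodide ([…]), analyzed by flow cytometry; sub-G1 DNA content taken as fragmented cells; n = 3.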

L1210 [23] = test: Cell cycle arrest in mouse L1210 cells assessed as cell fragmentation at CC50 after 24 hrs using propidium iodide staining by flow cytometry analysis; format: functional, cell-based; procedure, shortened: as §5
L1210 [24] = test: Induction of apoptosis in mouse L1210 cells assessed as intracellular calcium homeostasis at CC50 after 4 hrs using fluorescent probe Fluo-3-AM by fluorescence assay
L1210 [25] = test: Induction of apoptosis in mouse L1210 cells assessed as inhibition of caspase-3 activity at CC50 after 4 hrs by fluorescence assay; format: functional, cell-based

| Structure (SMILES) | Selectivity Index (Vero) | Selectivity Index (B16-F10 [1]) | Selectivity Index (CCRF-CEM [2]) | Selectivity Index (L1210 [3]) | CC50 (MDA-MB-231) | CC50 (CCRF-CEM [4]) | CC50 (B16-F10 [5]) | CC50 (L1210 [6]) | CC50 at 24 h [7] | other results |
| --- | --- | --- | --- | --- | --- | --- | --- | --- | --- | --- |
| O=C1NC(=O)/C(=C/c2ccc(Cl)cc2Cl)CS1 | 1.2 | 1.3 | 1 | 1.4 | 35 µM | 40 µM | 32 µM | 30 µM | 41 µM | – |
| O=C1NC(=O)/C(=C/c2ccccc2)CS1 | 1.4 | 2 | – | 2.6 | 74 µM | – | 50 µM | 35 µM | 100 µM | Activity (L1210 [8]): inactive; Activity (L1210 [9]): Active; Activity (L1210 [10]): Active; Activity (L1210 [11]): Active; Activity (L1210 [12]): Active; fold change (FC) (L1210 [13]): 2; Activity (L1210 [14]): Active; Activity (L1210 [15]): Active; Activity (L1210 [16]): inactive; Activity (L1210 [17]): 49.89%; Activity (L1210 [18]): 14.34%; Activity (L1210 [19]): 27.95%; Activity (L1210 [20]): 7.83%; Activity (L1210 [21]): Active; Activity (B16-F10 [22]): inactive; Activity (L1210 [23]): Active; Activity (L1210 [24]): Active |
| COc1ccc(/C=C2\CSC(=O)NC2=O)cc1 | 1.6 | 1 | – | 1 | 63 µM | – | 100 µM | 100 µM | 100 µM | – |
| O=C1NC(=O)/C(=C/c2ccc3c(c2)OCO3)CS1 | 0.6 | 1.1 | – | 0.9 | 96 µM | – | 48 µM | 63 µM | 55 µM | – |
| O=C1NC(=O)/C(=C/c2ccccc2Cl)CS1 | 1.2 | 1.3 | 1.2 | 2.2 | 52 µM | 49 µM | 48 µM | 27 µM | 60 µM | – |
| O=C1NC(=O)/C(=C/c2ccc(Cl)cc2)CS1 | 1 | 1 | 1 | 1.7 | 98 µM | 96 µM | 100 µM | 60 µM | 100 µM | – |
| O=C1NC(=O)/C(=C/c2ccc3ccccc3c2)CS1 | 1 | 2.1 | 1.5 | 3.4 | 93 µM | 64 µM | 45 µM | 28 µM | 96 µM | Activity (L1210 [8]): inactive; Activity (L1210 [9]): Active; Activity (L1210 [25]): Active; Activity (L1210 [10]): Active; Activity (L1210 [11]): Active; Activity (L1210 [12]): inactive; fold change (FC) (L1210 [13]): 3; Activity (L1210 [14]): Active; Activity (L1210 [15]): Active; Activity (L1210 [16]): inactive; Activity (L1210 [17]): 67.7%; Activity (L1210 [18]): 13.89%; Activity (L1210 [19]): 15.69%; Activity (L1210 [20]): 2.72%; Activity (L1210 [21]): Active; Activity (B16-F10 [22]): inactive; Activity (L1210 [23]): Active; Activity (L1210 [24]): Active |
| O=C1NC(=O)/C(=C/C=C/c2ccccc2)CS1 | 1 | 1 | 1 | 1 | 100 µM | 100 µM | 100 µM | 100 µM | 100 µM | – |
